High-throughput results (PubChem BioAssay)
ABHD4 inh – inhibits mouse alpha/beta hydrolase domain 4; Q8VD66; purified mABHD4, FP-Rh probe fluorescence polarization; inhibition, % at 8.92 µM; 0.54% of 370,000 active;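 active = inhibition exceeding the mean over every tested compound plus 3 SD, cut at about 30% in these data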;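 note: 0% = plate median of compound wells and 100% = S159A mutant with DMSO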
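System: mouse ABHD4 enzyme, wild type / Medium: HEPES pH 7.0, NaCl, Pluronic buffer / Reagent: FP-Rh activity-based fluorescent probe / Control set: S159A mutant high control, sample median low control / Detection: fluorescence polarization with parallel and perpendicular emission, 525/598 nm / Schedule: 45 min + 60 min at 25 °C / Compound dosing: 8.92 µM, single dose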
SIAE primary – blocks human sialic acid acetylesterase. Q9HAT2. SIAE FP-Rh probe binding, fluorescence polarization. inhibition, % at 9.66 µM. 0.69% of 370,000 active;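 active = inhibition above a cutoff: mean of compounds within the control limits plus 3 SD of those, cut at about 17% in these data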;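 note: 0% = plate median of compound wells and 100% = probe without SIAE protein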
HTRA1 inhibitor – inhibitors of human serine peptidase HTRA1 | 0.5% of 340,000 active | AID 504803 | inhibition, % at 5.96 µM | recombinant HTRA1, FP-rhodamine activity-based probe, fluorescence polarization; in the data active = inhibition above about 36%;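 note: 0% = enzyme with DMSO and 100% = wells lacking enzyme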
GASC-1 inh – human JMJD2C demethylase inhibition; GST-JMJD2C(1-420) H3K9me3 demethylation, DELFIA europium; 0.069% of 330,000 active; inhibition, % at 2.35 µM; AID 2099; Q9H3R0;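 active = more than half of a compound's replicate wells show inhibition beyond 50%, single wells judged on their own value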;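 note: signal counts dimethyl H3K9 product captured on neutravidin plate; 0% = median of DMSO wells and 100% = 0.3 times that DMSO median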
Target sequence (Q9H3R0 1-420 limits assumed): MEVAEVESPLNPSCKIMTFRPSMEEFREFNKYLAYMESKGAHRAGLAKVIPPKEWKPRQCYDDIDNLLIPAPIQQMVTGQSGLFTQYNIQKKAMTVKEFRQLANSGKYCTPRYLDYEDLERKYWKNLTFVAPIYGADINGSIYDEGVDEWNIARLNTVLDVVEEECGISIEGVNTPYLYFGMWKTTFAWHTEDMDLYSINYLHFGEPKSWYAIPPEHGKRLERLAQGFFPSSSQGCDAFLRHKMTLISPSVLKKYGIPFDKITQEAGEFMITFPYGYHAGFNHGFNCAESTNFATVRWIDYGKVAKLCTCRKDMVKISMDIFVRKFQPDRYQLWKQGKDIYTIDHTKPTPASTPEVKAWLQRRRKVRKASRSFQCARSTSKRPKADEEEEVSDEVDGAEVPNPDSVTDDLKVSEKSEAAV
PRMT1 inh – inhibitors of human PRMT1 | Q99873 | recombinant PRMT1, activity-based probe fluorescence polarization | inhibition, % at 2.79 µM | 1.3% of 370,000 active;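 active = inhibition above about 21% made by adding two undisclosed values, limit read from the data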
An asterisk follows results filed as active; / = not tested or not shown. Sampled rows, rich in hits. Any-hit rate of the full collection: about 2.4%.

SMILES | ABHD4 inh | SIAE primary | HTRA1 inhibitor | GASC-1 inh | PRMT1 inh
CCOc1ccc2nc(N3C(=O)C(O)=C(C(=O)c4ccco4)C3c3ccco3)sc2c1 (stereo not drawn) | 22.4 | -2.2 | 8.8 | 16.2 | 18.3
COC(=O)[C@]12C[C@H](CC(=O)NCCC(C)C)C(=O)N(CCC3=CCCCC3)C1=C[C@H](C(C)(C)C)O[C@@H]2C | -11.6 | 1.4 | / | / | -1.4
COc1ccc(NC(=O)/C(Cl)=C(/Cl)S(=O)Cc2ccc(Cl)cc2)cn1 (stereo not drawn) | 1.4 | -2.8 | -11.1 | / | 32.2*
CCC/C=C1/CCCOC(C(=O)NCc2ccc(C)o2)(C(F)(F)F)C1 (stereo not drawn) | -8.5 | -3.5 | -2.9 | 17.9 | 45.3*
O=C(NCc1ccccn1)C(=O)NCC1OCCCN1S(=O)(=O)c1ccc(F)cc1 (stereo not drawn) | 0.2 | -2.2 | 7.3 | -12.8 | 1.3
CNc1cccnc1C=NNC(N)=S | 3.2 | 5.4 | 2.9 | / | 24.2*
O=C(N/N=C/c1cc(Cl)cc(Cl)c1O)c1ccncc1 | 11.9 | 3.8 | -8.8 | -6.1 | 23.6*
O=C(O)CCC(C(=O)O)n1c(O)c(C2=c3ccccc3=NC2=O)sc1=S (stereo not drawn) | 16.9 | 2.5 | -2.9 | -5.8 | 23.0*
COc1cccc(NC(=S)N2CCN(C)CC2)c1 | -3.3 | 7.0 | 3.0 | -18.1 | -6.7
CCc1nc2c(OCc3ccc(C(F)(F)F)cc3)cccn2c1N(C)C(=O)c1ccc(C)cc1 | 7.2 | -3.9 | / | / | -3.8
CSc1nc(=S)c2[nH]c(=S)[nH]c2[nH]1 | -2.5 | -17.3 | 4.9 | -1.0 | 87.8*
CCCCNC(=O)C1(C)CCN1C(=O)c1cncc(Br)c1 (stereo not drawn) | -7.2 | -2.3 | / | / | 7.8
CC(C)CNc1cccc2c1S(=O)(=O)N(Cc1cn(Cc3ccc(F)cc3)nn1)Cc1ccccc1O2 | 21.7 | 0.6 | / | / | 0.9
Cc1ccc(OCC(C)CN2CCC(C(O)(c3ccccc3)c3ccccc3)CC2)cc1 (stereo not drawn) | 2.7 | 1.1 | / | / | -4.0
COc1ccc(-n2c(-c3ccccc3)nc(=S)c3c2CCCC3)cc1 | -2.1 | -0.2 | -6.4 | 3.8 | 0.1
COc1ccccc1CCn1cnc(-c2cccc(F)c2)c1CC(C)C | -5.4 | -0.4 | / | / | 4.0
COc1cc(-c2cc(=O)c3c(O)c(OC)c(OC)c(O)c3o2)ccc1O | 24.3 | 0.6 | 33.8 | -5.0 | 4.4
CC(=O)Oc1cc(O)c2c(=O)c(OC(C)=O)c(-c3ccc(OC(C)=O)c(OC(C)=O)c3)oc2c1 | / | / | 49.5* | 13.7 | /
NC(=O)c1sc2nc(-c3ccccc3)c3c(c2c1N)CCCC3 | 5.5 | 2.5 | -9.3 | 4.6 | 24.7*
CC(C)c1ccc(Nc2n[nH]c(=S)s2)cc1 | 2.8 | 1.7 | / | / | 16.6
C=CCN1[C@@H](C)COc2cc(N3CCSCC3)ccc2S1(=O)=O | -5.5 | -5.5 | / | / | 3.1
Cc1cc(NC(=O)CCc2c[nH]c3ccccc23)ccc1Oc1cccnc1 | -2.6 | 6.2 | / | / | 3.5
O=C(CN1CCN(c2ccc(O)cc2)CC1)Nc1ccc2c(c1)OCCO2 | 20.9 | 9.4 | 5.2 | -6.8 | 24.1*
CC(=O)c1c(N2CCOCC2)nc2ccc(Br)cc2c1-c1ccccc1 | 3.5 | 19.4* | / | -0.5 | 0.7
CN(CCc1ccccn1)C(=O)c1ccc(Sc2ccccc2Cl)c([N+](=O)[O-])c1 | -2.1 | -1.9 | / | / | 1.6
SMILES | ABHD4 inh | SIAE primary | HTRA1 inhibitor | GASC-1 inh | PRMT1 inh
Cc1ccccc1-n1sc2cc(F)ccc2c1=O | 15.1 | 4.6 | -0.3 | 5.1 | 88.4*
CCNC(=S)NC(=NCc1cccnc1)Nc1nc(C)cc(C)n1 | 5.5 | 2.1 | 3.1 | 75.8* | 6.6
CC(=O)Nc1ccc(NC(=S)NC(=O)/C=C/c2ccco2)cc1 | 16.3 | 3.9 | -1.3 | 2.8 | 21.1*
O=C(/C=C/c1ccco1)NC(=S)Nc1ccccc1O | 18.5 | 8.2 | / | -4.0 | 21.3*
C=CCN(Cc1ccc2c(c1)OCO2)C(C#Cc1ccccc1)c1ccccc1C(F)(F)F (stereo not drawn) | -4.0 | 6.4 | / | / | -2.9
O=Nc1c(O)ccc2cc(S(=O)(=O)O)ccc12 | / | / | 0.8 | / | /
COc1ccc(C(NC(=O)C2CCN(CCOc3ccc(Cl)cc3Cl)CC2)c2ccccn2)cc1 (stereo not drawn) | 6.1 | -3.5 | / | / | -3.1
C[C@@H]1ON(C)[C@H]2C[C@H]3c4[nH]c5c(-c6ccc7c(c6)OCO7)cccc5c4CCN3C[C@@H]12 | 4.7 | 1.9 | / | / | -0.1
O=c1c2cc(F)ccc2sn1-c1ccccc1 | 19.9 | 9.1 | -0.7 | 7.4 | 89.0*
CC(C)CC(=O)Nc1nc2ccc(S(C)(=O)=O)cc2s1 | -14.0 | -4.0 | 1.1 | -7.8 | 22.8*
COc1ccc(NC(=O)/C(Cl)=C(/Cl)S(=O)(=O)Cc2ccccc2)cn1 | -13.9 | 3.8 | -8.9 | 18.0 | 23.5*
O=C(NNc1nc2cc3c(cc2s1)OCCO3)c1ccccc1 | 8.8 | 7.3 | 6.8 | 35.0 | 13.4
Cc1oc(-c2ccc(Cl)cc2)cc1C(=O)N1CCC1(C)C(=O)O (stereo not drawn) | -4.4 | -2.3 | / | / | 23.4*
CCOC(=O)Cc1csc(NC(=O)NC2(C(F)(F)F)Oc3ccc(Cl)cc3O2)n1 (stereo not drawn) | 16.7 | -4.1 | 15.9 | -4.2 | 2.8
CC(=O)Nc1cccc(C(=O)/C=C/c2ccco2)c1 | 0.7 | 6.3 | -0.5 | 34.1 | 21.5*
Cc1ccc(NC(=O)CN2C(=O)N/C(=C/c3cc(C)n(-c4cccc(C(=O)O)c4)c3C)C2=O)cc1 | 5.0 | -4.6 | -19.2 | / | 25.1*
O=C(NCc1n[nH]c(=S)n1-c1cccc(Cl)c1)c1ccc(S(=O)(=O)N2CCCCC2)cc1 | -1.5 | 5.6 | -3.1 | 83.8* | -0.6
COCCNC(=O)c1ccc(N2CC3CC(C2)c2cccc(=O)n2C3)c(NC(=O)c2cc(OC)cc(OC)c2)c1 (stereo not drawn) | 7.0 | -1.1 | 2.0 | -6.0 | 1.8
Cc1nc2c(=O)[nH]c(=S)[nH]c2[nH]c1=O | -1.5 | -14.7 | 5.4 | / | 24.2*
O=C(NCCN1CCC(Cc2ccccc2)CC1)C1CCCN(S(=O)(=O)c2ccccc2)C1 (stereo not drawn) | 7.3 | -1.3 | / | / | 2.3
CCOC(=O)C1=C(C)N=c2s/c(=C\c3ccc(OCC(=O)O)c(OC)c3)c(=O)n2C1c1ccc(OC)cc1 (stereo not drawn) | -34.8 | -15.0 | -19.7 | 8.4 | 31.9*
O=C(Nc1nc(-c2ccco2)c(-c2ccco2)s1)c1cnccn1 | 23.2 | 13.5 | / | 3.6 | 36.8*
CCC(=O)N1CCN(c2ccc(NC(=O)c3ccc4c(c3)OCO4)cc2)CC1 | -3.5 | 101.4* | 11.6 | -2.0 | 0.0
COc1ccc2c(c1)-c1nc(/N=C/c3c(O)ccc4ccccc34)sc1CC2 | 28.6 | -0.2 | -2.7 | 4.0 | 21.2*
CCOC(=O)C1=C(CSc2nc(CC)c(C)cc2C#N)OC(N)=C(C#N)C1c1ccc(OC)cc1 (stereo not drawn) | -25.4 | -0.3 | -33.7 | 0.9 | 21.2*
